Test results taken from ChEMBL document CHEMBL2010774, “Cytotoxic apigenin derivatives from Chrysopogon aciculatis” (J Nat Prod, 2012).

Columns and labels:
Format in all cases: functional, cell-based
NCI-H460 = assay: Cytotoxicity against human NCI-H460 cells after 48 hrs by alamar blue assay; conditions: NCI-H460, 48 h
Method in brief: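 H460, a human lung cancer cell line.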

HT-29 = assay: Cytotoxicity against human HT-29 cells after 48 hrs by alamar blue assay; conditions: HT-29, 48 h
Method in brief: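 HT-29, a human colon cancer cell line.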

MCF7 = assay: Cytotoxicity against human MCF7 cells after 48 hrs by alamar blue assay; conditions: MCF7, 48 h
Method in brief: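 MCF-7, a human breast cancer cell line.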

CCRF-CEM = assay: Cytotoxicity against human CEM cells after 48 hrs by alamar blue assay
Method in brief: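 CEM, a human leukemia cell line.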

SMILES	IC50 (NCI-H460)	IC50 (HT-29)	IC50 (MCF7)	IC50 (CCRF-CEM)
C[C@H]1O[C@@H](c2c(O)cc(O)c3c(=O)cc(-c4ccc(O)cc4)oc23)C[C@H](O)[C@@H]1O	18.2 µM	25.3 µM	6.35 µM	4.42 µM
C[C@H]1O[C@@H](c2c(O)cc(O)c3c(=O)cc(-c4ccc(O)cc4)oc23)C[C@H](O)[C@H]1O	12 µM	10 µM	75 µM	2.58 µM
COc1cc(O)c2c(=O)cc(-c3ccc(O[C@@H]4O[C@H](CO)[C@@H](O)[C@H](O)[C@H]4O)cc3)oc2c1[C@H]1C[C@H](O)[C@H](O)[C@@H](C)O1	> 100 µM	> 100 µM	> 100 µM	> 100 µM
COc1cc(O)c2c(=O)cc(-c3ccc(O)cc3)oc2c1[C@H]1CC(=O)[C@H](O)[C@@H](C)O1 [ACICULATINONE]	18.1 µM	11.6 µM	18.4 µM	13.3 µM
COc1cc(O)c2c(=O)cc(-c3ccc(O)cc3)oc2c1[C@H]1C[C@H](O)[C@H](O)[C@@H](C)O1 [ACICULATIN]	46.9 µM	26 µM	3.16 µM	2.65 µM
COc1cccc2c1C(=O)c1c(O)c3c(c(O)c1C2=O)C[C@@](O)(C(=O)CO)C[C@@H]3O[C@H]1C[C@H](N)[C@H](O)[C@H](C)O1 [DOXORUBICIN]		6.04 µM	2.5 µM	
